From article PMC12120100 (Scientific Reports, 2025)

Assays:
Test in all cases: Alkaline comet assay
Type in all cases: cell-based, human
PBLs = conditions: 20 µM (positive control), 24 h, ± SEM
Procedure, shortened: (§1)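 Alkaline comet assay. Cells seeded in 6-well plates at 150 000 (HT-29), 250 000 (PC3) or 600 000 (PBLs) per 2 mL and left 24 h, then exposed 24 h (37 °C, 5% CO2) to test compound at 0.5, 1 and 2 µM. Controls: untreated and 20 µM bleomycin. Cells pelleted at 1400 rpm, 10 min, 4 °C. Slides stained with DAPI (1 µg/ml); about 100 cells/slide scored. Output: mean % tail DNA ± SEM; ANOVA with Dunnett's test.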

HT-29 cells = conditions: HT-29, 20 µM (positive control), 24 h, ± SEM
Procedure, shortened: as §1

PC-3 cells = conditions: PC-3, 20 µM (positive control), 24 h, ± SEM
Procedure, shortened: as §1

bleomycin
DNA damage (mean tail DNA %) (PBLs): 41.33 ± 1.95%
DNA damage (mean tail DNA %) (HT-29 cells): 33.58 ± 3.62%
DNA damage (mean tail DNA %) (PC-3 cells): 44.99 ± 2.37%
